The source made the active and inactive calls. The rule behind the calls is not given here.

The Ki is a dissociation constant, usually derived from enzyme kinetics or from competition with a known ligand.

In data set [1] the target is T1, Glucocorticoid receptor (Homo sapiens) (UniProt P04150).
T1 sequence (whole entry): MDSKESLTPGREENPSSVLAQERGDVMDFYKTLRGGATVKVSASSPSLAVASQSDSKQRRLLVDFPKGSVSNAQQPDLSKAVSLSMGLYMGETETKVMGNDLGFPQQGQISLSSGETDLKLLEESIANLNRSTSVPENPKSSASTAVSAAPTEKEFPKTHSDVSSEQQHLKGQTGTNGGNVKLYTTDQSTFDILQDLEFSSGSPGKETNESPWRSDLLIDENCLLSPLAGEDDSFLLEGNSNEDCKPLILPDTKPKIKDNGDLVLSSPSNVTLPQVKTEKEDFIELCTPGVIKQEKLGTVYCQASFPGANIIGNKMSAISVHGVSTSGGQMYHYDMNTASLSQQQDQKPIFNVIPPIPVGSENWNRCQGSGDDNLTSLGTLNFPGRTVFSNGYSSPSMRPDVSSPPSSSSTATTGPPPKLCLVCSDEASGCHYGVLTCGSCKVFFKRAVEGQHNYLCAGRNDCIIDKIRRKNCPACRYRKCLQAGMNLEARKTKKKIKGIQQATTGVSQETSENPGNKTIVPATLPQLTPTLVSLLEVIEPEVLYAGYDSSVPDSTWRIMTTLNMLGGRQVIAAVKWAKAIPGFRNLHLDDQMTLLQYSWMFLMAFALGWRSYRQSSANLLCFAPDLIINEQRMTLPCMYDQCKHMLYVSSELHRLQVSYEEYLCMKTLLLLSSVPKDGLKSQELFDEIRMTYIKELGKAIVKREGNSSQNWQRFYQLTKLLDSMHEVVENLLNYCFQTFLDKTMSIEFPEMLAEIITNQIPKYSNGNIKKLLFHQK
Conditions: CV-1.

In data set [2] the test system is Mus musculus. Kind of data set: Toxicity in Swiss-Webster mouse assessed as decrease in bone formation at 3 mg/kg after 28 days. The class given is organism-based. Particulars: in vivo, 672 h. Also on record: dose 3 mg/kg. In a few lines: (§1)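 Male Swiss–Webster mice, three months old, singly housed on standard chow, dosed orally for 28 days (vehicle; 3, 10, 30 mg/kg). Alizarin red 30 mg/kg s.c. at baseline DXA and calcein 15 mg/kg s.c. at final DXA for labeling. Tibial cortical histomorphometry under epifluorescence. Periosteal BFR = double-labeled surface × MAR/periosteal perimeter.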

For data set [3], the system named is Mus musculus. Put plainly: Toxicity in Swiss-Webster mouse assessed as decrease in bone formation at 10 mg/kg after 28 days. It is filed as organism-based. Also on record: dose 10 mg/kg. Conditions: in vivo, 672 h. In a few lines:
as §1

In data set [4] the test system is Mus musculus. Kind of data set: Toxicity in Swiss-Webster mouse assessed as decrease in bone formation at 30 mg/kg after 28 days. The class given is organism-based. Also on record: dose 30 mg/kg. Conditions: in vivo, 672 h. In a few lines: as §1
For data set [5], the target named is T2, Glucocorticoid receptor (Rattus norvegicus) (UniProt P06536).
T2 sequence (whole entry): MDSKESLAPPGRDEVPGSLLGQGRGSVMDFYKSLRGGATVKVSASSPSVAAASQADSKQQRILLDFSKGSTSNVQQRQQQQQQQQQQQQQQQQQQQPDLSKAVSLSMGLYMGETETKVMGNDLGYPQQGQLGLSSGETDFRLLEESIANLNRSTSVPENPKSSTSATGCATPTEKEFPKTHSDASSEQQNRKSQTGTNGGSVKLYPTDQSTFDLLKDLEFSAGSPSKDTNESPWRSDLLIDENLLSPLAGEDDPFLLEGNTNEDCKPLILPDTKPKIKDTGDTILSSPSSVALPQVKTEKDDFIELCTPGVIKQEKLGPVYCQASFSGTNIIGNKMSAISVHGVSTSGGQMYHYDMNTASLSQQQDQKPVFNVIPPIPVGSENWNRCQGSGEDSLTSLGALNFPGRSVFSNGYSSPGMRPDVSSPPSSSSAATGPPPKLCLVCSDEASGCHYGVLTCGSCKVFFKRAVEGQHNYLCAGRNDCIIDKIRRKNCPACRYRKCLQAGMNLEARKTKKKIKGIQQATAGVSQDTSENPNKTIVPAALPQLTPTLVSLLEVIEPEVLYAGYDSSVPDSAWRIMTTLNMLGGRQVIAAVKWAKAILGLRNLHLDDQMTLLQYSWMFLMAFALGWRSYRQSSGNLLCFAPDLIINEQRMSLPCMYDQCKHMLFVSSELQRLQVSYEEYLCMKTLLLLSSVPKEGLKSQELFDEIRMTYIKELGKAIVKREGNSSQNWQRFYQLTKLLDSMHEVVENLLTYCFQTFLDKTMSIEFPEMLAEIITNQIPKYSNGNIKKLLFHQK
Put plainly: Activity at endogenous glucocorticoid receptor in rat H42E liver cells assessed as increase in transcriptional activation of phosphoenol pyruvate carboxykinase at 0.01 uM after 24 hrs by RT-PCR. It is filed as cell-based. In a few lines:
(§2)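 H4IIE rat liver cells (endogenous GR) kept in 10% FBS, seeded overnight at 3.5 × 10^5 cells/well, then given vehicle or compound in 10% dextran/charcoal-treated FBS for 24 h. RNA extracted, first-strand cDNA made, real-time PCR run (40 cycles). Target signal divided by 36B4 control gene. Triplicate biological samples and triplicate assays per dose; one-way ANOVA with Dunnett's method.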

The target in data set [6] is T2, Glucocorticoid receptor (Rattus norvegicus). Put plainly: Activity at endogenous glucocorticoid receptor in rat H42E liver cells assessed as increase in transcriptional activation of pyruvate dehydrogenase kinase at 0.1 uM after 24 hrs by RT-PCR. The class given is cell-based. In a few lines: as §2
Data set [7] has as its system Mus musculus. Put plainly: Inhibition of collagen-induced arthritis in DBA/1 mouse at less than 3 mg/kg, po after 15 days. It is filed as functional, organism-based. Details: dose 3 mg/kg. The method in brief: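 Female DBA/1 mice, 6–8 weeks old, acclimatized 10 days. Bovine type II collagen (stored at 4 mg/ml in 0.01 M acetic acid) with complete Freund's adjuvant given intradermally at tail base on days 1 and 7. Daily oral gavage days 17–31 (15 days). Limbs scored 0–4 for clinical arthritis signs; 10 mice/group. One-way ANOVA with Fisher's LSD, P < 0.05.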

Data set [8] deals with Mus musculus. Kind of data set: Toxicity in Swiss-Webster mouse assessed as increase in body fat at 10 mg/kg after 28 days. It is filed as organism-based. Also on record: dose 10 mg/kg. Particulars: in vivo, 672 h. In a few lines:
(§3)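 Male Swiss–Webster mice, three months old, singly housed, 12-h light cycle, chow ad libitum. Oral treatment for 28 days with vehicle or 3, 10, 30 mg/kg. Percentage body fat measured by DEXA, compared against vehicle controls.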

Data set [9] concerns Mus musculus. Put plainly: Toxicity in Swiss-Webster mouse assessed as increase in body fat at 30 mg/kg after 28 days. It is filed as organism-based. Details: dose 30 mg/kg. Particulars: in vivo, 672 h. The method in brief:
as §3

The species named for data set [10] is Mus musculus. Kind of data set: Toxicity in Swiss-Webster mouse assessed as increase in body fat after 28 days relative to control. It is filed as organism-based. Particulars: in vivo, 672 h. In a few lines: as §3
Another data set addresses T3, Progesterone receptor (Homo sapiens, UniProt P06401).
T3 sequence (P06401 whole entry): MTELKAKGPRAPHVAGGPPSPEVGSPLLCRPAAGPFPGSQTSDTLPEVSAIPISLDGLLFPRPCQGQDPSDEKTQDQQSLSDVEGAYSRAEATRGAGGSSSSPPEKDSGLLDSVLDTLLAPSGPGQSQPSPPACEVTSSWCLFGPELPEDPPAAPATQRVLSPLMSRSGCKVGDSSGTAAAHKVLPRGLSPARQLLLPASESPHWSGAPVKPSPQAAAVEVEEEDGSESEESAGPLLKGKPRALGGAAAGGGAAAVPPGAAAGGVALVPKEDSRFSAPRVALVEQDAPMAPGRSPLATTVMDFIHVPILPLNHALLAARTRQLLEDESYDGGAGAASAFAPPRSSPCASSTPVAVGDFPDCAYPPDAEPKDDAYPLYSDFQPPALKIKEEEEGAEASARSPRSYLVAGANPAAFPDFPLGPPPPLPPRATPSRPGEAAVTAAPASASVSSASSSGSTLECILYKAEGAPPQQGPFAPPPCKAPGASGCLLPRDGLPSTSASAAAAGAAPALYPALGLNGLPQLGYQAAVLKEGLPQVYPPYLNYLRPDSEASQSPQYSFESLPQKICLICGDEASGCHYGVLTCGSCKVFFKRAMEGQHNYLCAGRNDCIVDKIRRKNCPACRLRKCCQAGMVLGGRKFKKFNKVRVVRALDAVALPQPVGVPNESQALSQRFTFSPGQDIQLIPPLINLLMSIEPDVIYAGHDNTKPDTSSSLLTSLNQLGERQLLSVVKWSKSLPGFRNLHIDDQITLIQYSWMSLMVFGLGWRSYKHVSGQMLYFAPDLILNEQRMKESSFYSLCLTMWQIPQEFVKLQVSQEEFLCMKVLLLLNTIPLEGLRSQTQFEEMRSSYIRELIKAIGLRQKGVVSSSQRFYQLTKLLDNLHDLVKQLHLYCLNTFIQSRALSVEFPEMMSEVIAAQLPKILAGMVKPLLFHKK
Put plainly: Binding affinity to human recombinant progesterone-A receptor expressed in SF9 cells. In a few lines: (§4)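 Receptor source: extracts of SF-9 insect cells infected with recombinant baculovirus expressing the indicated receptor. Affinity was measured in a labeled-hormone binding assay.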

A further data set deals with T4, Androgen receptor (Homo sapiens, UniProt P10275).
T4 sequence (P10275 whole entry): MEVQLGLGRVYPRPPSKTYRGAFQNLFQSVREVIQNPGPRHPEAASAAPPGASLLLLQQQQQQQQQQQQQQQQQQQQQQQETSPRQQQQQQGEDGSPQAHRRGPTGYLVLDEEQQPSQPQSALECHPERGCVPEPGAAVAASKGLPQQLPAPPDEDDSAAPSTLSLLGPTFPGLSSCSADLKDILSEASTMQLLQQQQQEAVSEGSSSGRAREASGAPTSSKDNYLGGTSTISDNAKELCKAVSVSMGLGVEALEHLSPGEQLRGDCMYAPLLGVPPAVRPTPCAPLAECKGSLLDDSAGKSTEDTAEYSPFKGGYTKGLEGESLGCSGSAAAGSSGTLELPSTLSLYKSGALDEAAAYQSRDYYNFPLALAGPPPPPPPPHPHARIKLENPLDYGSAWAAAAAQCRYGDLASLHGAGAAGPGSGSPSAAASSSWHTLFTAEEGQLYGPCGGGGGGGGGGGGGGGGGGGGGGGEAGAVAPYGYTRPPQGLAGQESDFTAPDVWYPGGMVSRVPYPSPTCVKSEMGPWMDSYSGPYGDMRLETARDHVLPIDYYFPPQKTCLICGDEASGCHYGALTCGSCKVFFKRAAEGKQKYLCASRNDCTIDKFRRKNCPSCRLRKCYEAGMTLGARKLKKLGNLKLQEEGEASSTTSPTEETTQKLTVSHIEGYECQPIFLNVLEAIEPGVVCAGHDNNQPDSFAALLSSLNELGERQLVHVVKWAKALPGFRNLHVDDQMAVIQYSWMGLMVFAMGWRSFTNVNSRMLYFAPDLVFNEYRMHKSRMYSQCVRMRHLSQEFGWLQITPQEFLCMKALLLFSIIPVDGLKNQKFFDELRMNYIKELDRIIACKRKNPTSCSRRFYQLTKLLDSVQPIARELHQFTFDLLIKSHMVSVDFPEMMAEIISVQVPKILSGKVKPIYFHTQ
Put plainly: Binding affinity to human recombinant androgen receptor expressed in SF9 cells. In a few lines:
as §4

In turn, `C[C@@H]1C[C@H]2[C@@H]3CCC4=CC(=O)C=C[C@]4(C)[C@@]3(F)[C@@H](O)C[C@]2(C)[C@@]1(O)C(=O)CO` displayed an ED50 in data set [1] of 0.1 nM.

On to `C[C@]12C=CC(=O)C=C1CC[C@@H]1[C@@H]2[C@@H](O)C[C@@]2(C)[C@H]1CC[C@]2(O)C(=O)CO` [PREDNISOLONE], for which the Activity entry in the data set with Mus musculus [2], with Mus musculus [3], with Mus musculus [4], in the data set on Mus musculus [8] and with Mus musculus [9] was “Toxic” throughout. Also, the outcome (in [5]; in data set [6]; in the data set on Mus musculus [7]) was Active. Besides, the ED50 in data set [1] worked out at 4 nM.

For `COc1c(O)ccc2c1-c1ccc3c(c1/C(=C/c1cccc(C)c1F)O2)C(C)=CC(C)(C)N3`, the Activity result in the data set listed under Mus musculus [10] and in the data set on Mus musculus [4] was “Toxic” in each case. Further, the inhibition constant (Ki) was 866 nM at Progesterone receptor and 910 nM at Androgen receptor. Moreover, the result in the data set on Mus musculus [7] was Active.
